Assay results reported in PubChem BioAssay.
Inconclusive results are not listed. The source made the active and inactive calls.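 The calls were made as follows, unless noted: active = viability increase at or above a cutoff of the median across tested compounds plus 3 SD (cut at about 8.5% in these data, passing the limit was not always enough); inconclusive = some gains above the cutoff, reason not given; inactive = the rest.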

What was measured:
[1] = OD615 S. cerevisiae growth inhibition, permissive medium, pilot counter-assay, permissive growth control for S. cerevisiae lifespan shortening project (AID 705;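 active = growth inhibition above 25% in both replicates, a cutoff set 3 SD above the mean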); conditions: OD615, 24 h, at 10 µM, stronger effect = higher value
How it was run: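 Material: engineered DeaD yeast; compound dosing: one dose 10 µM, DMSO 0.25% final; measure: yeast growth inhibition indicated by reduced 24 h OD615; detection: OD615 turbidity read; incubation: cells pre-grown 4 h, then 24 h compound exposure, 30 °C humidified; medium: permissive synthetic complete medium with raffinose and galactose carbon sources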

[2] = Restrictive medium S. cerevisiae growth inhibition, OD615, pilot screen of yeast lifespan reduction project, restrictive growth control (AID 706;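 active = growth inhibition above a set limit, 3 SD over mean compound inhibition, in both replicates, cut at about 43% in these data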;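 also: modified DeaD lifespan yeast strain shifted to restrictive glucose medium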); conditions: OD615, 48 h, at 10 µM, stronger effect = higher value
How it was run: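 material = engineered S. cerevisiae DeaD strain | medium = glucose-based CSMM-D restrictive medium | times = 4 h pre-incubation, 48 h exposure at 30 °C | technique = OD615 absorbance reading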

[3] = viability gain of MRP-1-high H69AR cells under doxorubicin, pilot screen, MRP-1 activator project, CellTiter-Glo, duplicate (AID 807); conditions: H69AR viability with doxorubicin, CellTiter-Glo luminescence; at 10 µM; stronger effect = higher value;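 also: compound pretreatment 18-22 h then 72 h combined with doxorubicin; 0% = doxorubicin alone and 100% = vehicle without doxorubicin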
[4] = growth suppression of PTEN-deleted HCT116, pilot screen, cell-based, HCT116 clonal line, CellTiter-Glo (AID 824;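 active = viability at or below 27.92% in each of two runs, the all-compound median minus 4 SD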;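 also: 0% = 20 µM Hyamine control and 100% = vehicle cell control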); conditions: 60 h, at 10 µM, stronger effect = lower value
[5] = inhibitors of the yeast RAM network, pilot screen, dse1pr::URA3 reporter, 5-FOA selection (AID 869;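 active = inhibition over a set limit, the all-compound mean plus 3 SD, in both replicate runs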;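 also: 0% = DMSO wells with no growth and 100% = 10 µM 1-NA-PP1 with full growth; RAM network block rescues cells from 5-FOA so hits raise OD615 growth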); conditions: S. cerevisiae dse1pr::URA3 5-FOA growth, OD615, 2 d, at 10 µM, stronger effect = higher value
[6] = RAM signaling pathway blockade in yeast – S. cerevisiae, Pdr1DBD-CYC8 efflux-inhibited sensitized strain, primary screen (AID 1298;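 active = RAM network inhibition above 8.4% in each of two replicates, 3 SD over the compound average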;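 also: 0% = DMSO untreated cells without growth and 100% = 10 µM 1-NA-PP1 full growth; higher means more yeast growth rescued from 5-FOA killing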); conditions: S. cerevisiae cbk1-as DSE1-URA3 strain, 5-FOA growth OD615, 2 d; at 50 µM; stronger effect = higher value
[7] = Recombinant Mtb pantothenate synthetase (PanC) inhibitors, coupled enzyme, confirmatory (AID 375; call rule not given here;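 as to inhibition: 0% = full reaction with vehicle and 100% = no enzyme background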); conditions: coupled enzyme assay
[8] = growth suppression of beta-catenin knockout HCT116, pilot screen, human colon tumor cells (AID 823;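 active = cell viability at or below a set limit in both duplicate runs, the limit being the all-compound median minus 4 SD, cut at about 23% in these data, passing the limit was not always enough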;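 also: 0% = wells killed by 20 µM Hyamine and 100% = untreated DMSO cell wells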); conditions: CellTiter-Glo, 60 h, at 10 µM, stronger effect = lower value
[9] = target: Pantothenate synthetase (Mycobacterium tuberculosis (strain ATCC 25618 / H37Rv)) (UniProt P9WIL5); assay: Recombinant Mtb pantothenate synthetase (PanC) inhibitors, coupled enzyme, confirmatory (AID 375); conditions: coupled enzyme assay; at 10 µM, stronger effect = higher value;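 as to inhibition: 0% = full reaction with vehicle and 100% = no enzyme background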
Chain of Pantothenate synthetase (Mycobacterium tuberculosis (strain ATCC 25618 / H37Rv)) (P9WIL5 whole entry, looked up): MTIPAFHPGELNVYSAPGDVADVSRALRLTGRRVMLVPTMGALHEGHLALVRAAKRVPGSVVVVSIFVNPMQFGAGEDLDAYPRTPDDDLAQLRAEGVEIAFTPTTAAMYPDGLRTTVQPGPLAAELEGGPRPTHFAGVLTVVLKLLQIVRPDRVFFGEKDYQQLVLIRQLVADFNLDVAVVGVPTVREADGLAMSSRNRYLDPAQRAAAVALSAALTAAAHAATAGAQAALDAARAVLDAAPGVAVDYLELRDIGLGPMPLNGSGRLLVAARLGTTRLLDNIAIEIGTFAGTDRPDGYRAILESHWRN

COc1ccc(C2C(C(=O)N3CCC4(CC3)OCCO4)CC(=O)N2c2ccc(OC)cc2)cc1 (stereo not given)
inactive: growth inhibition [1] -8.58% | growth inhibition [2] -2.57% | viability increase [3] -3.2% | viability [4] 103% | inhibition [5] 1% | RAM network inhibition [6] 5.09%

CC(C)(C)C1CCc2onc(C(=O)Nc3cnn(Cc4ccc(F)cc4)c3)c2C1 (stereo not given)
> 100 µM: IC50 ([7]; measured here: coupling enzymes IC50 repeat trials) | IC50 ([7]; measured here: coupling enzymes counter-screen IC50)

Cc1cc(OCC(=O)NC2CCS(=O)(=O)C2)c2c3c(c(=O)oc2c1)CCC3 (stereo not given)
inactive: growth inhibition [1] -13.3% | growth inhibition [2] -15.4% | viability increase [3] -5.3% | viability [8] 87.2% | inhibition [5] 1.55% | RAM network inhibition [6] 2.75%

O=C1OCCN1P(=O)(c1ccccc1)c1ccccc1
inactive: growth inhibition [1] -6.19% | growth inhibition [2] 2.02% | viability increase [3] -0.69% | viability [8] 98.4% | viability [4] 98% | inhibition [5] 0.445% | RAM network inhibition [6] -1.04%

O=C(Cc1ccc(Br)cc1)N1CCN(Cc2ccccc2)CC1
inactive: growth inhibition [1] -2.42% | growth inhibition [2] -2.88% | viability increase [3] -1.69% | viability [4] 72.7% | inhibition [5] 1.23% | RAM network inhibition [6] 5.41%

Cc1c(C(=O)N2CCC3(CC2)OCCO3)oc2ccc(S(=O)(=O)N3CCOCC3)cc12
inactive: growth inhibition [1] -9.41% | growth inhibition [2] -18.4% | viability increase [3] -1.67% | viability [4] 98.4% | inhibition [5] 1.09% | RAM network inhibition [6] 1.19%

COC(=O)C(O)(c1ccc(N(C)S(=O)(=O)c2ccccc2)cc1)C(F)(F)F (stereo not given)
inactive: growth inhibition [1] -3.52% | growth inhibition [2] 2.86% | viability increase [3] 1.65% | viability [8] 98.8% | viability [4] 108% | inhibition [5] 1.2% | RAM network inhibition [6] 0.9%

Nc1ccc(S(=O)(=O)N2CCCCC2c2cccnc2)cc1 (stereo not given)
inactive: growth inhibition [1] -3.15% | growth inhibition [2] 0.935% | viability increase [3] -0.96% | viability [8] 103% | viability [4] 104% | inhibition [5] 0.625% | RAM network inhibition [6] -0.2%

Cc1nc2cc(C(F)(F)F)ccc2n1C1CCN(Cc2nnnn2Cc2cccs2)CC1
inactive: growth inhibition [1] -11.3% | growth inhibition [2] -18.3% | viability increase [3] -6.21% | viability [8] 76.1% | viability [4] 67.6% | inhibition [5] 1.01% | RAM network inhibition [6] -0.01%

CCCCCCn1c(=O)c(C(=O)Nc2ccncc2)c(O)c2ccccc21
active: growth inhibition [1] 93.5% | growth inhibition [2] 97.4%
inactive: viability increase [3] -7.48% | inhibition [5] -0.885% [strain carries analog-sensitive mutant Cbk1 kinase] | RAM network inhibition [6] -1.58%

O=C1CC(N2CC=C(c3ccccc3)CC2)C(=O)N1c1ccc(F)cc1 (stereo not given)
inactive: growth inhibition [1] -7.4% | growth inhibition [2] -4.17% | viability increase [3] 3.41% | viability [8] 98.8% | viability [4] 97.3% | inhibition [5] 0.99% | RAM network inhibition [6] 5.39%

CCCOc1ccccc1C1SCC(=O)Nc2c1c(=O)[nH]n2C(C)CCC (stereo not given)
inactive: growth inhibition [1] -9.65% | growth inhibition [2] -5.25% | viability increase [3] 1.02% | viability [8] 94% | inhibition [5] 1.6% | RAM network inhibition [6] 1.25%

CCCCCCOc1ccc(CN2CCN(CCO)CC2)cc1
inactive: growth inhibition [1] -16.7% | growth inhibition [2] 2.46% | viability increase [3] -6.03% | viability [8] 60.7% | viability [4] 75.5% | inhibition [5] 2% | RAM network inhibition [6] -1.21%

CC(CO)(CO)N=Cc1c(O)n(-c2cccc3ccccc23)c(=O)[nH]c1=O
inactive: growth inhibition [1] -9.27% | growth inhibition [2] -18.2% | viability increase [3] -1.01% | viability [8] 95.8% | viability [4] 99% | inhibition [5] 0.52% | RAM network inhibition [6] 4.06%

Cc1nc2ccc(Cl)cn2c1P(=S)(N1CCOCC1)N1CCOCC1
inactive: growth inhibition [1] -10.4% | growth inhibition [2] 4.46% | viability increase [3] -2.81% | viability [8] 99.8% | inhibition [5] 0.175% | RAM network inhibition [6] 5.03%

CCOC(=O)c1c(C)c(P(=S)(N2CCOCC2)N2CCOCC2)n(C)c1C
inactive: growth inhibition [1] -22.4% | growth inhibition [2] -3.18% | viability increase [3] -3.92% | viability [8] 89.1% | viability [4] 87.1% | inhibition [5] 2.06% | RAM network inhibition [6] 2.36%

O=c1cccc2n1CC1CC2CN(C(c2cccc(F)c2)c2sc3ncnn3c2O)C1 (stereo not given)
inactive: growth inhibition [1] -2.99% | growth inhibition [2] -4.42% | viability increase [3] -0.98% | viability [8] 105% | viability [4] 111% | inhibition [5] 2.02% | RAM network inhibition [6] -0.21%

COc1cc2c(cc1OC)C(C(=O)N1CCC3(CC1)OCCO3)C(c1ccccc1F)N(C)C2=O (stereo not given)
inactive: growth inhibition [1] -3.76% | growth inhibition [2] 12% | viability increase [3] -3.17% | viability [4] 84.3% | inhibition [5] 1.23% | RAM network inhibition [6] 0.57%

Cn1cc(C(=O)c2ccccc2)c2ccccc21
inactive: growth inhibition [1] -1.98% | growth inhibition [2] 0.835% | viability increase [3] -1.92% | viability [8] 80.8% | viability [4] 87.1% | inhibition [5] 0.46% | RAM network inhibition [6] -3.38%

CCOc1ccc(-n2c(O)c(C=Nc3ccc(N4CCOCC4)cc3)c(=O)[nH]c2=O)cc1
inactive: growth inhibition [1] -8.12% | growth inhibition [2] -10.6% | viability increase [3] -3.19% | viability [8] 97.8% | viability [4] 103% | inhibition [5] 0.445% | RAM network inhibition [6] 5.35%

CN1CCN(CCC(C#N)(c2ccccc2)c2ccccc2)CC1
inactive: growth inhibition [1] -19.9% | growth inhibition [2] -7.5% | viability increase [3] -2.94% | viability [8] 87% | inhibition [5] 1.81% | RAM network inhibition [6] 0.63%

CCc1sc(C(=O)N2CCC3(CC2)OCCO3)cc1Br
inactive: growth inhibition [1] -7.48% | growth inhibition [2] -12.2% | viability increase [3] -2% | viability [4] 100% | inhibition [5] 0.935% | RAM network inhibition [6] 1.59%

CCOC(=O)c1cncn1C(C)c1ccccc1 (stereo not given)
inactive: growth inhibition [1] -15.6% | growth inhibition [2] 1.2% | viability increase [3] -2.02% | viability [8] 102% | inhibition [5] 0.145% | RAM network inhibition [6] 3.01%

O=C1CCCC2=C1C(c1cccnc1)Nc1ccccc1N2 (stereo not given)
inactive: growth inhibition [1] -12.3% | growth inhibition [2] -2.74% | viability increase [3] -1.06% | viability [8] 90.8% | viability [4] 99.2% | inhibition [5] 1.61% | RAM network inhibition [6] 4.54%

CN1CCN(c2ccc(NC(=O)C(C)(C)C)cc2)CC1
inactive: growth inhibition [1] -17.9% | growth inhibition [2] 6% | viability increase [3] -1.56% | viability [8] 94.8% | inhibition [5] 1.54% | RAM network inhibition [6] 5.29%

CC1(C)CC(n2[nH]c(=O)c3c2NC(=O)CSC3c2ccc(F)cc2)CCO1 (stereo not given)
inactive: growth inhibition [1] -12.3% | growth inhibition [2] -25.8% | viability increase [3] -2.67% | viability [8] 95.8% | inhibition [5] -0.28% | RAM network inhibition [6] 4.89%

COCCOC(=O)C1=C(N)OC(C)=C(C(=O)OC)C12C(=O)Nc1ccccc12 (stereo not given)
inactive: growth inhibition [1] -5.22% | growth inhibition [2] -5.97% | viability increase [3] -4.28% | viability [4] 93% | inhibition [5] 2.54% | RAM network inhibition [6] 3.95%

Cc1nn(C2CCOC(C)(C)C2)c2c1C(c1ccc3c(c1)OCO3)SCC(=O)N2 (stereo not given)
inactive: growth inhibition [1] 7.63% | growth inhibition [2] 14.5% | viability increase [3] -0.34% | viability [8] 97% | inhibition [5] 0.985% | RAM network inhibition [6] 1.2%

Cc1ccc(-n2nc(C)c3c2NC(=O)CSC3c2ccc3c(c2)OCO3)cc1 (stereo not given)
inactive: growth inhibition [1] -3.05% | growth inhibition [2] 2.3% | viability increase [3] 0.35% | viability [8] 89.9% | viability [4] 96.3% | inhibition [5] 0.385% | RAM network inhibition [6] 1.16%

CCOC(=O)c1c(C)n(Cc2ccccc2)c2ccc(OCC(O)Cn3nc(C)nc3C)cc12 (stereo not given)
inactive: growth inhibition [1] -0.525% | growth inhibition [2] 19.9% | viability increase [3] -0.16% | viability [8] 82.7% | viability [4] 88.3% | inhibition [5] -0.42% | RAM network inhibition [6] 0.63%

CCOc1ccc(N(C)S(=O)(=O)c2ccc3[nH]cc(C(=O)NCC4CCCO4)c(=O)c3c2)cc1 (stereo not given)
inactive: inhibition [9] 0%
